Source: ChEMBL document CHEMBL1154705, “Modulation of carcinogen metabolizing enzymes by new fused heterocycles pendant to 5,6,7,8-tetrahydronaphthalene derivatives” (Eur J Med Chem, 2010)
The source made the active and inactive calls. The rule behind the calls is not given here.

Legend:
[1] = target: T1, Epoxide hydrolase 1 (Mus musculus) (UniProt Q9D379); assay: Induction of mEH enzyme in mouse Hepa-1c1c7 assessed as formation of 7(29,39-dihydroxy)propoxycoumarin at 10 µg/ml after 48 hrs
T1 sequence (whole entry): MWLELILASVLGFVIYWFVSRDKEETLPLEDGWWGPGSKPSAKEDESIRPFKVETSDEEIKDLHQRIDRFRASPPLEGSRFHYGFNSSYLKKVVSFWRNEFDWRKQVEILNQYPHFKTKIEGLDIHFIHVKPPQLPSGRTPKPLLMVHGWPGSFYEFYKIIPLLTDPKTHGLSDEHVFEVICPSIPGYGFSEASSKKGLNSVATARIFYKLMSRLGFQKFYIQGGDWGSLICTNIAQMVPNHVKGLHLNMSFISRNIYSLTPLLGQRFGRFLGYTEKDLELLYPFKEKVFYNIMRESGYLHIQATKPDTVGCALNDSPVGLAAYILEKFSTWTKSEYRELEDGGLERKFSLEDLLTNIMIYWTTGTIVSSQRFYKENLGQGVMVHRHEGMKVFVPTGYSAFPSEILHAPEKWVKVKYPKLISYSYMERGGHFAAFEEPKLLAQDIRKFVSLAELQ

[2] = system: Lymphocyte; assay: Inhibition of methyl methanesulphonate-induced DNA damage in human lymphocyte assessed as tail length at 10 ug/ml after 1 hr before MMS challenge measured after 3 hrs by comet assay; format: functional
[3] = system: Hepa-1c1c7; assay: Inhibition of CYP1A in mouse Hepa-1c1c7 cells at 1 ug/ml assessed as dealkylation rate of 3-cyano-7-ethoxycoumarin; format: cell-based
[4] = Cytotoxicity against mouse Hepa-1c1c7 cells after 48 hrs by MTT assay; format: functional, cell-based
In short: (§1)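 MTT reduction assay: cells seeded at 5 x10⁴ cells/well and incubated 48 h at 37 °C with various concentrations of compounds. Formazan solubilized in acidic isopropanol.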

[5] = Cytotoxicity against human lymphocytes after 48 hrs by MTT assay; format: functional, cell-based; settings: lymphocyte
In short: as §1

[6] = system: Lymphocyte; assay: Inhibition of methyl methanesulphonate-induced DNA damage in human lymphocyte assessed as inhibition of tail moment at 10 ug/ml after 1 hr before MMS challenge measured after 3 hrs by comet assay; format: functional, cell-based
[7] = Antioxidant activity assessed as peroxyl radical scavenging activity by ORAC assay; format: functional
[8] = Antioxidant activity assessed as hydroxyl radical scavenging activity by ORAC assay; format: functional
[9] = system: Hepa-1c1c7; assay: Antioxidant activity in mouse Hepa-1c1c7 cells assessed as increase in total thiol content at […] after 48 hrs; format: functional, cell-based
In short: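 Hepa1c1c7 cells (1 x10⁶) exposed to compounds for 48 h (DMSO vehicle diluted 1000-fold; DMSO-treated cells as comparator). Total cellular thiols measured by glutathione disulfide reductase/DTNB enzymatic cycling. Four repeats, mean ± S.D.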

[10] = system: Hepa-1c1c7; assay: Induction of GST activity in mouse Hepa-1c1c7 cells at 10 ug/ml after 48 hrs by bicinchoninic acid assay; format: cell-based
In short: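 Hepa1c1c7 cells in DMEM with 10% FBS, 37 °C, 5% CO₂, treated 48 h with compounds (DMSO diluted 1000-fold). Total GST activity read kinetically at 340 nm. Activity normalized to protein by BCA and given relative to DMSO control (100%). Four repeats, mean ± S.D.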

Structure (SMILES) | Activity [1] | Activity [2] [micrometer] | inhibition [3] [%] | IC50 [4] [µg/mL] | IC50 [5] [µg/mL] | Activity [6] | Activity [7] | Activity [8] | Activity [9] | Activity [10]
Cc1cc[n+](CC(=O)c2ccc3c(c2)CCCC3)cc1.[Br-] | Active | 59.41 | < 10 | > 50 | > 50 | – | – | – | – | –
O=C(C[n+]1ccccc1)c1ccc2c(c1)CCCC2.[Br-] | Active | 34.31 | < 10 | > 50 | > 50 | Active | Active | Active | Active | Active
COC(=O)c1c(C(=O)OC)c2cccc(C)n2c1C(=O)c1ccc2c(c1)CCCC2 | – | 18.3 | < 10 | > 50 | > 50 | Active | – | Active | – | Active
Cc1cccc[n+]1CC(=O)c1ccc2c(c1)CCCC2.[Br-] | Active | 17.7 | < 10 | > 50 | > 50 | Active | Active | – | – | –
COC(=O)c1c(C(=O)OC)c2cc(C)ccn2c1C(=O)c1ccc2c(c1)CCCC2 | – | 22.8 | < 10 | > 50 | > 50 | Active | – | Active | Active | –
c1ccc2c(c1)nc1[nH]c(-c3ccc4c(c3)CCCC4)cn12 | – | 17.2 | 26.4 | > 50 | > 50 | Active | – | – | Active | Active
COC(=O)c1c(C(=O)OC)c2ccccn2c1C(=O)c1ccc2c(c1)CCCC2 | – | 36.66 | < 10 | > 50 | > 50 | – | – | – | – | –
